Test results as given in ChEMBL document CHEMBL3525985, “Regiospecificity and stereospecificity of human UDP-glucuronosyltransferases in the glucuronidation of estriol, 16-epiestriol, 17-epiestriol, and 13-epiestradiol” (Drug Metab Dispos, 2013).

Experiments:
Assay type in all cases: ADME
[1] = Drug metabolism in human intestine microsomes assessed as estriol-16-glucuronide formation after 15 to 60 mins by Michaelis-Menten equation analysis in presence of UDPGA
How it was run: (§1)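 Pooled human intestine microsomes (6 donors), 0.5 or 10 µg, with alamethicin at 5% of total protein. Incubated with 50 mM phosphate pH 7.4, 10 mM MgCl₂, 5 mM UDPGA and 10% DMSO for 15–60 min at 37°C. Each glucuronide regioisomer quantified by HPLC, in triplicate, with substrate consumption at or below 10%.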

[2] = Drug metabolism in human intestine microsomes assessed as estriol-17-glucuronide formation after 15 to 60 mins by Michaelis-Menten equation analysis in presence of UDPGA; how it was run: as §1
[3] = target: T1, UDP-glucuronosyltransferase 1A10 (Homo sapiens, UniProt Q9HAW8); assay: Drug metabolism assessed as human UGT1A10-mediated 13-epiestradiol-3-glucuronide formation at 200 uM after 15 to 60 mins by HPLC analysis in presence of UDPGA; conditions: recombinant enzyme
T1 sequence (Q9HAW8 whole entry): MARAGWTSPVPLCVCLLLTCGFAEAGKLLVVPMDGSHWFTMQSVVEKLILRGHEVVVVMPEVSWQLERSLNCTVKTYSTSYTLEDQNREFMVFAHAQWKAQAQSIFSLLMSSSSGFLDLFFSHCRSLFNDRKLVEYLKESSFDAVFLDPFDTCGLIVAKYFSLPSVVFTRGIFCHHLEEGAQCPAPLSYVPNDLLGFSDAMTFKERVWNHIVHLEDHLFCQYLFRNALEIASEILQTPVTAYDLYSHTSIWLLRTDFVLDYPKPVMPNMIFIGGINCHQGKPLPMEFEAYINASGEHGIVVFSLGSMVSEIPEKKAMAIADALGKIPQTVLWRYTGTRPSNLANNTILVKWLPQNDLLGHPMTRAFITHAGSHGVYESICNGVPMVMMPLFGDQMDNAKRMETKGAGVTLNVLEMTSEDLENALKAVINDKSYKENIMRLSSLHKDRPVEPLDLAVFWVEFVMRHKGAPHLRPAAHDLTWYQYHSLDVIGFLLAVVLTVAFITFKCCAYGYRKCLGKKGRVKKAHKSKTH
How it was run: (§2)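 Screening at a single substrate concentration of 200 μM, in triplicate. The reaction used 5 or 50 µg of UGT-enriched insect cell membranes in 50 mM phosphate pH 7.4 with 10 mM MgCl₂ and 5 mM UDPGA, 10% final DMSO. Incubation was 15–60 min at 37°C. Perchloric acid stopped the reaction and supernatants were analysed by HPLC. Controls lacked UDPGA. Rates were normalized to relative UGT expression level.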

[4] = Drug metabolism in human intestine microsomes assessed as 16-epiestriol-16-glucuronide formation after 15 to 60 mins by Michaelis-Menten equation analysis in presence of UDPGA; how it was run: as §1
Liver microsome = assay: Drug metabolism in human liver microsomes assessed as 16-epiestriol-16-glucuronide formation after 15 to 60 mins by Michaelis-Menten equation analysis in presence of UDPGA
How it was run: as §1, with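 “liver” for “intestine”, “(30” for “(6”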

[5] = target: T2, UDP-glucuronosyltransferase 2B17 (Homo sapiens, UniProt O75795); assay: Drug metabolism assessed as recombinant human C-terminal His-tagged UGT2B17-mediated 16-epiestriol-17-glucuronide formation at 5 mg after 5 hrs by NMR spectroscopic analysis in presence of UDPGA
T2 sequence (O75795 whole entry): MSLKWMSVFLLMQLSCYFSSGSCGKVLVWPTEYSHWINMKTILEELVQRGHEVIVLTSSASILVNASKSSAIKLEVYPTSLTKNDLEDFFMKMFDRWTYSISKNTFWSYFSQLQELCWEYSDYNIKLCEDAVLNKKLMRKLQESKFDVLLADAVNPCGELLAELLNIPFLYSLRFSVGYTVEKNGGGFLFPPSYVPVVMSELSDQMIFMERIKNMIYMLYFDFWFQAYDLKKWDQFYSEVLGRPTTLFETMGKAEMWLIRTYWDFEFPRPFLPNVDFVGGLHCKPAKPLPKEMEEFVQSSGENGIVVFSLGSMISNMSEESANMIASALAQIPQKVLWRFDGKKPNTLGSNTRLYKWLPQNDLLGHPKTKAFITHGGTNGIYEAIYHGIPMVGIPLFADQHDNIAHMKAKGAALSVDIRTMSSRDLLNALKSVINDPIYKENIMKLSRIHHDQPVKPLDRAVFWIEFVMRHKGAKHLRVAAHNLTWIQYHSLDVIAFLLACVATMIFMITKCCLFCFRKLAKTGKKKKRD

[6] = target: T3, UDP-glucuronosyltransferase 1A3 (Homo sapiens, UniProt P35503); assay: Drug metabolism assessed as recombinant human C-terminal His-tagged UGT1A3-mediated 17-epiestriol-3-glucuronide formation at 200 uM after 15 to 60 mins by HPLC analysis in presence of UDPGA; conditions: recombinant enzyme; how it was run: as §2
T3 sequence (P35503 whole entry): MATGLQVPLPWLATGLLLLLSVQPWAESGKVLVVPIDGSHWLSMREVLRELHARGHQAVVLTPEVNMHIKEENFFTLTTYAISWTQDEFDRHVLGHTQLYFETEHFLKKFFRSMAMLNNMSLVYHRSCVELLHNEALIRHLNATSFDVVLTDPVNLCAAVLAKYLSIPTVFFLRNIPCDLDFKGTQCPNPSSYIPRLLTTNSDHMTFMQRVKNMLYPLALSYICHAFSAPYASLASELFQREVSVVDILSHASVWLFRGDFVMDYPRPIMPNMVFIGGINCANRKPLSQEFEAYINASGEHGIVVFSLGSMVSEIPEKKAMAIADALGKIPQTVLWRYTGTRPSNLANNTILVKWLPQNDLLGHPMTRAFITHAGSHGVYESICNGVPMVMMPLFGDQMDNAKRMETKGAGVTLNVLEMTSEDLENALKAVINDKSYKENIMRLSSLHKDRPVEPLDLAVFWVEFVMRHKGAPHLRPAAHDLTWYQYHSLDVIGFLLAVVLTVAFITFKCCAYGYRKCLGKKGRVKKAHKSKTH

Work on C[C@]12CC[C@@H]3c4ccc(O)cc4CC[C@H]3[C@@H]1C[C@@H](O)[C@@H]2O [ESTRIOL] yielded a Km [1] of 5.1 µM, a Vmax [1] of 953 pmol/min/mg and a Km [2] of 1120 µM. For the same compound, the Vmax [2] was 2095 pmol/min/mg.
For C[C@@]12CC[C@@H]3c4ccc(O)cc4CC[C@H]3[C@@H]1CC[C@@H]2O, the Drug metabolism [3] was “metabolite_detected”.
With C[C@]12CC[C@@H]3c4ccc(O)cc4CC[C@H]3[C@@H]1C[C@H](O)[C@@H]2O [EPIESTRIOL] the Km [4] was 43 µM, the Vmax [4] was 1480 pmol/min/mg and the Km (Liver microsome) was 33 µM. For the same compound, the Vmax (Liver microsome) was 8011 pmol/min/mg and the Drug metabolism [5] was “metabolite_detected”.
In the case of C[C@]12CC[C@@H]3c4ccc(O)cc4CC[C@H]3[C@@H]1C[C@@H](O)[C@H]2O, the Drug metabolism [6] is reported as “metabolite_detected”.
